For assay [1], the system named is Cryptococcus neoformans. In words: Antifungal activity against Cryptococcus neoformans NCIM 576 by agar plate assay. The format is functional. In a few lines: (§1)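 In vitro MIC determined by standard agar plate method (cup plate format). Compounds were tested in dimethyl sulfoxide, with DMSO alone as solvent control. Miconazole and fluconazole served as reference standards.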

For assay [2], the system named is Aspergillus flavus. In words: Antifungal activity against Aspergillus flavus NCIM 539 by agar plate assay. The class given is functional. In a few lines: as §1
Assay [3] relates to Candida albicans. Briefly: Antifungal activity against Candida albicans NCIM 3471 by agar plate assay. The format is functional. In short, it runs like this:
as §1

Assay [4] relates to Fusarium oxysporum. Briefly: Antifungal activity against Fusarium oxysporum NCIM 1332 by agar plate assay. The class given is functional. In a few lines:
as §1

For assay [5], the system named is Aspergillus niger. Briefly: Antifungal activity against Aspergillus niger NCIM 1196 by agar plate assay. The class given is functional. In short, it runs like this: as §1
The subject of assay [6] is Aspergillus flavus. Briefly: Antifungal activity against Aspergillus flavus NCIM 539 at 200 ug/mL by agar plate assay. The class given is functional, organism-based.
Assay [7] has as its system Aspergillus niger. Briefly: Antifungal activity against Aspergillus niger NCIM 1196 at 200 ug/mL by agar plate assay. The format is functional, organism-based.
Assay [8] concerns Cryptococcus neoformans. In words: Antifungal activity against Cryptococcus neoformans NCIM 576 at 200 ug/mL by agar plate assay. The format is functional, organism-based.
Assay [9] concerns Candida albicans. Briefly: Antifungal activity against Candida albicans NCIM 3471 at 200 ug/mL by agar plate assay. The class given is functional, organism-based.

The values that follow come from ChEMBL document CHEMBL1136980, “Synthesis of novel 3-(1-(1-substituted piperidin-4-yl)-1H-1,2,3-triazol-4-yl)-1,2,4-oxadiazol-5(4H)-one as antifungal agents” (2009).

SMILES strings stand for the structures. In brackets after ≈: the same amount, converted by molar mass. Activity calls are given as the source filed them.

Consider `CCC(=O)N1CCC(n2cc(-c3noc(=O)[nH]3)nn2)CC1`, for which the MIC in assay [1] came out at 85 µg/mL (≈ 291 µM); in assay [2], 42 µg/mL (≈ 144 µM); in assay [3], 85 µg/mL (≈ 291 µM); in assay [4], 90 µg/mL (≈ 308 µM); in [5] it was 42 µg/mL (≈ 144 µM).
With `CC(C)(C)OC(=O)N1CCC(n2cc(/C(N)=N/O)nn2)CC1`, the MIC in [1] worked out at 40 µg/mL (≈ 129 µM); in assay [2], 20 µg/mL (≈ 64.4 µM); in assay [3], 35 µg/mL (≈ 113 µM); in assay [4] it was 35 µg/mL (≈ 113 µM); in assay [5] it was 20 µg/mL (≈ 64.4 µM).
Consider `CCOC(=O)c1cn(C2CCN(C(=O)OC(C)(C)C)CC2)nn1`, for which the MIC is 35 µg/mL (≈ 108 µM) in assay [1]; 22 µg/mL (≈ 67.8 µM) in assay [2]; 40 µg/mL (≈ 123 µM) in [3]; 44 µg/mL (≈ 136 µM) in assay [4]; 19 µg/mL (≈ 58.6 µM) in [5].
In the case of `CCCC(=O)N1CCC(n2cc(-c3noc(=O)[nH]3)nn2)CC1`, the result in [6] and in assay [7] was inactive. Further, the MIC was 85 µg/mL (≈ 277 µM) in assay [1], 90 µg/mL (≈ 294 µM) in assay [3] and 95 µg/mL (≈ 310 µM) in assay [4].
As for `CC(C)(C)OC(=O)N1CCC(n2cc(C(N)=O)nn2)CC1`, the MIC in [1] was found to be 45 µg/mL (≈ 152 µM); in [2], 27 µg/mL (≈ 91.4 µM); in assay [3] it was 50 µg/mL (≈ 169 µM); in assay [4], 55 µg/mL (≈ 186 µM); in assay [5], 25 µg/mL (≈ 84.6 µM).
As for `CCN1CCC(n2cc(-c3noc(=O)[nH]3)nn2)CC1`, the MIC in assay [1] was found to be 39 µg/mL (≈ 148 µM); in assay [2], 19 µg/mL (≈ 71.9 µM); in assay [3], 37 µg/mL (≈ 140 µM); in assay [4], 39 µg/mL (≈ 148 µM); in [5], 19 µg/mL (≈ 71.9 µM).
`Clc1ccc(COC(Cn2ccnc2)c2ccc(Cl)cc2Cl)c(Cl)c1` (stereo not given) [MICONAZOLE]: the MIC was 25 µg/mL (≈ 60.1 µM) in assay [1]; 12.5 µg/mL (≈ 30 µM) in [2]; 25 µg/mL (≈ 60.1 µM) in assay [3]; 25 µg/mL (≈ 60.1 µM) in assay [4]; 12.5 µg/mL (≈ 30 µM) in assay [5].
Consider `CC(C)(C)OC(=O)N1CCC(n2cc(-c3noc(=O)[nH]3)nn2)CC1`, for which the MIC in [2] is 15 µg/mL (≈ 44.6 µM); in assay [3] it was 30 µg/mL (≈ 89.2 µM); in [4], 25 µg/mL (≈ 74.3 µM); in assay [5] it was 20 µg/mL (≈ 59.5 µM). Moreover, in assay [8], the result was inactive.
For `O=c1[nH]c(-c2cn(C3CCNCC3)nn2)no1`, the MIC in assay [2] amounted to 15 µg/mL (≈ 63.5 µM); in assay [3], 27.5 µg/mL (≈ 116 µM); in assay [4] it was 25 µg/mL (≈ 106 µM); in assay [5], 15 µg/mL (≈ 63.5 µM). Further, in assay [8], the outcome was inactive.
As to `CC(=O)N1CCC(n2cc(-c3noc(=O)[nH]3)nn2)CC1`, the MIC in [1] was 65 µg/mL (≈ 234 µM); in [2], 31 µg/mL (≈ 111 µM); in assay [3], 60 µg/mL (≈ 216 µM); in assay [4], 61 µg/mL (≈ 219 µM); in assay [5] it was 31 µg/mL (≈ 111 µM).
As for `CS(=O)(=O)N1CCC(n2cc(-c3noc(=O)[nH]3)nn2)CC1`, the MIC in assay [1] came to 27.5 µg/mL (≈ 87.5 µM); in assay [2], 15 µg/mL (≈ 47.7 µM); in assay [3], 20 µg/mL (≈ 63.6 µM); in assay [4] it was 25 µg/mL (≈ 79.5 µM); in assay [5] it was 10 µg/mL (≈ 31.8 µM).
Regarding `OC(Cn1cncn1)(Cn1cncn1)c1ccc(F)cc1F` [FLUCONAZOLE], the minimal inhibitory concentration (MIC) in [1] worked out at 5 µg/mL (≈ 16.3 µM); in [2], 5 µg/mL (≈ 16.3 µM); in assay [3], 5 µg/mL (≈ 16.3 µM); in [4], 5 µg/mL (≈ 16.3 µM); in [5], 10 µg/mL (≈ 32.7 µM).
With `CC(C)(C)OC(=O)N1CCC(n2cc(C#N)nn2)CC1`, the MIC in [2] amounted to 55 µg/mL (≈ 198 µM); in [4], 90 µg/mL (≈ 325 µM); in assay [5], 50 µg/mL (≈ 180 µM). The outcome in [9] and in assay [8] was inactive.
Turning to `O=C(c1ccc(Cl)cc1)N1CCC(n2cc(-c3noc(=O)[nH]3)nn2)CC1`, the MIC in [1] was 40 µg/mL (≈ 107 µM); in assay [2], 20 µg/mL (≈ 53.4 µM); in assay [3] it was 40 µg/mL (≈ 107 µM); in assay [4], 55 µg/mL (≈ 147 µM); in [5] it was 25 µg/mL (≈ 66.7 µM).
Turning to `Cc1ccc(S(=O)(=O)N2CCC(n3cc(-c4noc(=O)[nH]4)nn3)CC2)cc1`, the MIC in [1] amounted to 40 µg/mL (≈ 102 µM); in assay [2], 25 µg/mL (≈ 64 µM); in assay [3], 30 µg/mL (≈ 76.8 µM); in assay [4], 33 µg/mL (≈ 84.5 µM); in [5] it was 20 µg/mL (≈ 51.2 µM).
The corresponding values for `CN1CCC(n2cc(-c3noc(=O)[nH]3)nn2)CC1` are 60 µg/mL (≈ 240 µM), 10 µg/mL (≈ 40 µM), 20 µg/mL (≈ 79.9 µM), 25 µg/mL (≈ 99.9 µM) and 12.5 µg/mL (≈ 49.9 µM).
With `O=C(c1ccccc1)N1CCC(n2cc(-c3noc(=O)[nH]3)nn2)CC1`, the MIC in assay [1] amounted to 85 µg/mL (≈ 250 µM); in assay [2], 42 µg/mL (≈ 123 µM); in [3], 85 µg/mL (≈ 250 µM); in [4], 88 µg/mL (≈ 259 µM); in [5], 42 µg/mL (≈ 123 µM).

Broadly, the MIC is the smallest concentration in the dilution series that meets the test's criterion for growth inhibition. A lower MIC goes with inhibition by little substance.
